The values that follow come from PubChem BioAssay AID624010 (Broad Institute, 2012).

The target of this experiment is Scavenger receptor class B member 1 (Mus musculus) (UniProt Q61009). Briefly: inhibition of C384S mSR-BI lipid uptake – cell-based, C384S mutant, scintillation, dry powder, mechanism study for SR-BI HDL uptake inhibitor project, dose response (AID 624010). To be noted: CHO ldlA C384S mSR-BI, [3H]CE-HDL uptake. In a few lines: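 Assay system: CHO cells without LDL receptor, expressing C384S mutant mouse SR-BI. Medium: Ham's F12K with 0.5% fatty-acid-free BSA and 0.5% DMSO. Probe or stimulus: [3H]CE-HDL. Incubation: 1 h compound preincubation, then 2 h HDL uptake, 37 °C. Measured by: scintillation counting of [3H] label. Control set: unlabeled HDL excess (40-fold) and no-compound wells.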
Chain of Scavenger receptor class B member 1 (Mus musculus) (Q61009 whole entry C384S): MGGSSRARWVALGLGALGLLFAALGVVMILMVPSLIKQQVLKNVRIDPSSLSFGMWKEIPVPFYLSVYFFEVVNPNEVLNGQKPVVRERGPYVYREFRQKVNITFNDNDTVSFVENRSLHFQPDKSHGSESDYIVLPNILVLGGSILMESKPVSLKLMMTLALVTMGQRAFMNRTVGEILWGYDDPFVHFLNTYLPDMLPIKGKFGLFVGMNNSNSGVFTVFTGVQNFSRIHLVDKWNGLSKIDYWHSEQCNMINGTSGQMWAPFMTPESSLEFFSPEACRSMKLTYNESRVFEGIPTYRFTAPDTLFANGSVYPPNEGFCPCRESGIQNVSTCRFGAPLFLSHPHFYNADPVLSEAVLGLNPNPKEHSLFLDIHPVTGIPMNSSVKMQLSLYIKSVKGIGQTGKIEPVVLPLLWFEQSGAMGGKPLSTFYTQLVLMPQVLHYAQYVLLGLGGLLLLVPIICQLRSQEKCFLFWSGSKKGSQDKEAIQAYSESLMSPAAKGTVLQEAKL

Regarding `CC(C)NC(=O)Nc1ccc2c(c1)C(=O)N([C@H](C)CO)C[C@@H](C)[C@H](CN(C)S(=O)(=O)c1ccc(Cl)cc1)O2`, the AC50 (as a rule, the concentration at which the activity in the assay is half-maximal) was 500 nM.
